Assay results as given in article PMC12316956 (Scientific Reports, 2025).
Read-outs that look alike come from different tables or passages of the source.

Legend:
prostaglandin E2 (PGE2) = conditions: read-out: IC50 for PGE2; in vitro; ref Park et al.[47]; cited from earlier work
[1] = 80% T>IC50, 5 mg/kg, single oral, rats
nitric oxide (NO) = conditions: read-out: IC50 for NO; in vitro; ref Park et al.[47]; cited from earlier work
[2] = rats, same dose level; cited from earlier work
PC-9 cells = conditions: PC-9 lung cancer cell line; cited from earlier work
[3] = Pharmacokinetic study 2: oral compound K, single or 4 wks, in rats; assay type: in vivo, Sprague Dawley rats; conditions: AUC 4 wks / AUC single
Method in brief: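 Male SD rats (n = 5/group; 7 wk old for single dosing, 4 wk for 4 wks) got test compound in PBS by oral gavage at 5 or 10 mg/kg/day, single dose or 4 wks. Tail-vein plasma was sampled 0–24 h and assayed by LC-MS/MS. One-compartment model; AUC by trapezoids; Tmax as median (range). Accumulation factor = AUC(0−t) repeated / AUC(0−t) single at the same dose.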

[4] = assay type: in vivo, Sprague Dawley rats; conditions: for accumulation factor: rats
Method in brief: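 Male SD rats (n = 5/group) were 7 wk old for the single dose, 6 wk for 2 wks, and 4 wk for 4 or 8 wks. They received KRG in PBS, 2 g/kg/day PO. Tail-vein blood was drawn 0–96 h after the last dose and spun 13,700 x g for 15 min; plasma was stored at −80 °C. Rb1, Rd and compound K were measured by LC-MS/MS with berberine as internal standard. Non-compartmental analysis was used; Tmax is reported as median (range).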

[5] = humans; cited from earlier work
A549 = A549 lung cancer cell line; cited from earlier work
[6] = male, Sprague-Dawley, rat, plasma, po, 2 g/kg
[7] = KRG 2 g/kg oral, 2 wks vs single (AUC ratio)

In the case of `CC(C)=CCC[C@](C)(O[C@@H]1O[C@H](CO)[C@@H](O)[C@H](O)[C@H]1O)[C@H]1CC[C@]2(C)[C@@H]1[C@H](O)C[C@@H]1[C@@]3(C)CC[C@H](O)C(C)(C)[C@@H]3CC[C@]12C` [Compound K, compound K], the IC50 (prostaglandin E2 (PGE2)) is listed as 4 µM, the Calculated dosing interval ([1]; NO (IC50 12 µM)) is listed as ~7 h and the Calculated dosing interval ([1]; PGE2 (IC50 4 µM)) is listed as ~18 h. For the same compound, the IC50 (nitric oxide (NO)) was 12 µM, the oral bioavailability [2] was 4% and the “in vitro IC50, antitumor activity” value (PC-9 cells) was 14.46 µg/mL. For the same compound, the accumulation factor ([3]; compound K oral 5 mg/kg) was 4, the accumulation factor ([3]; compound K oral 10 mg/kg) was 7 and the Cmax ([4]; rat plasma, KRG 2 g/kg oral, 4 wks) was 2.9 ng/mL. The Cmax ([4]; rat plasma, KRG 2 g/kg oral, 8 wks) was 2.3 ng/mL, the “time of appearance in plasma after consuming ginseng lacking compound K” value [5] was 8 h and the “in vitro IC50, antitumor activity” value (A549) was 16.11 µg/mL.
In the case of `CC(C)=CCC[C@](C)(O[C@@H]1O[C@H](CO[C@@H]2O[C@H](CO)[C@@H](O)[C@H](O)[C@H]2O)[C@@H](O)[C@H](O)[C@H]1O)[C@H]1CC[C@]2(C)[C@@H]1[C@H](O)C[C@@H]1[C@@]3(C)CC[C@H](O[C@@H]4O[C@H](CO)[C@@H](O)[C@H](O)[C@H]4O[C@@H]4O[C@H](CO)[C@@H](O)[C@H](O)[C@H]4O)C(C)(C)[C@@H]3CC[C@]12C` [Rb1, ginsenoside Rb1], the Cmax [4, 6] is reported as 23.9 ng/mL, the Cmax at 8 wks [4, 6] is reported as 68.3 ng/mL and the accumulation factor [4, 7] is reported as “approximately 3”. For the same compound, the “time within which excreted in the urine” value [5] was ≤ 3 h.
For `CC(C)=CCC[C@](C)(O[C@@H]1O[C@H](CO[C@@H]2O[C@@H](CO)[C@H](O)[C@H]2O)[C@@H](O)[C@H](O)[C@H]1O)[C@H]1CC[C@]2(C)[C@@H]1[C@H](O)C[C@@H]1[C@@]3(C)CC[C@H](O[C@@H]4O[C@H](CO)[C@@H](O)[C@H](O)[C@H]4O[C@@H]4O[C@H](CO)[C@@H](O)[C@H](O)[C@H]4O)C(C)(C)[C@@H]3CC[C@]12C` [Rc, ginsenoside Rc], the “time within which excreted in the urine” value [5] is listed as ≤ 3 h.
For `CC(C)=CCC[C@](C)(O[C@@H]1O[C@H](CO)[C@@H](O)[C@H](O)[C@H]1O)[C@H]1CC[C@]2(C)[C@@H]1[C@H](O)C[C@@H]1[C@@]3(C)CC[C@H](O[C@@H]4O[C@H](CO)[C@@H](O)[C@H](O)[C@H]4O[C@@H]4O[C@H](CO)[C@@H](O)[C@H](O)[C@H]4O)C(C)(C)[C@@H]3CC[C@]12C` [Rd, ginsenoside Rd], the Cmax [4, 6] was 8.5 ng/mL, the accumulation factor [4, 7] was 2.2 and the accumulation factor ([4]; KRG 2 g/kg oral, 8 wks vs single (AUC ratio)) was 5. The “time within which excreted in the urine” value [5] was ≤ 3 h.
In the case of `CC(C)=CCC[C@](C)(O[C@@H]1O[C@H](CO)[C@@H](O)[C@H](O)[C@H]1O)[C@H]1CC[C@]2(C)[C@@H]1[C@H](O)C[C@@H]1[C@@]3(C)CC[C@H](O)C(C)(C)[C@@H]3[C@@H](O[C@@H]3O[C@H](CO)[C@@H](O)[C@H](O)[C@H]3O)C[C@]12C` [Rg1, ginsenoside Rg1], the “time within which excreted in the urine” value [5] is listed as ≤ 3 h.
